According to ChEMBL document CHEMBL3774381, “Discovery of Novel and Orally Bioavailable Inhibitors of PI3 Kinase Based on Indazole Substituted Morpholino-Triazines” (ACS Med Chem Lett, 2015):
pEC50, pIC50: −log10 of the molar value.

Key:
[1] = target: Phosphatidylinositol 4,5-bisphosphate 3-kinase catalytic subunit alpha isoform (Homo sapiens, UniProt P42336); assay: Inhibition of human recombinant PI3K-alpha using phosphatidylinositol biphosphate as substrate preincubated for 15 mins followed by substrate addition measured after 60 mins by HTRF assay
Chain of Phosphatidylinositol 4,5-bisphosphate 3-kinase catalytic subunit alpha isoform (P42336 whole entry, canonical isoform): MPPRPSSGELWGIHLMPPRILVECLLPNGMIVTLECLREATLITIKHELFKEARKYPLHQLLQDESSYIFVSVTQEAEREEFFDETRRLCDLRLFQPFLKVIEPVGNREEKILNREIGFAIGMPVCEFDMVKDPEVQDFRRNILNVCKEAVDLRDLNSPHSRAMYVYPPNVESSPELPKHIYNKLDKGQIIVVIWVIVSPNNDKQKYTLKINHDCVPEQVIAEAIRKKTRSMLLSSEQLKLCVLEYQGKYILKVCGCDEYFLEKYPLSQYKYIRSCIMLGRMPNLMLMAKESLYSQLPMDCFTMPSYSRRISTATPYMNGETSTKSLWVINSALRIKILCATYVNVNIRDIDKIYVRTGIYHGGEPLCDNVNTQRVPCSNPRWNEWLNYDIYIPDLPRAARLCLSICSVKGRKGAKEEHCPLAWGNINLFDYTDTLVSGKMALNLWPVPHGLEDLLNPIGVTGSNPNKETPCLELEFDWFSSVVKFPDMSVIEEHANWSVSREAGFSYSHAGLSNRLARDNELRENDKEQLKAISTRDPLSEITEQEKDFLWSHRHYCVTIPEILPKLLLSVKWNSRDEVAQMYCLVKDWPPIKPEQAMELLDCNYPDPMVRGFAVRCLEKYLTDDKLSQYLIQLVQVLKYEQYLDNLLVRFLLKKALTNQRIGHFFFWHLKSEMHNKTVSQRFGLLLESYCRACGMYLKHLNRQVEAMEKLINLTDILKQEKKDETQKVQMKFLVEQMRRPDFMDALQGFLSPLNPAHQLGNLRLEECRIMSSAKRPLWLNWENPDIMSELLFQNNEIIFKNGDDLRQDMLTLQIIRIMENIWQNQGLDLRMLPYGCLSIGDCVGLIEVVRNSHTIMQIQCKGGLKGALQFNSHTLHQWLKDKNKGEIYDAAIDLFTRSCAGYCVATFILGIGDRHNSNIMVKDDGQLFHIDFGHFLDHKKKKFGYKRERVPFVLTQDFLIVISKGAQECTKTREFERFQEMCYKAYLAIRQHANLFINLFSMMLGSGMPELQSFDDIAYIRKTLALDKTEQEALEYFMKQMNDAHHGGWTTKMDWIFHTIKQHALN

A2780 = assay: Antiproliferative activity against human A2780 cells assessed as reduction in cell viability after 48 hrs by MTT assay; type: functional, cell-based; conditions: A2780, 48 h
Procedure, shortened: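 Cellular EC50 was determined in the A2780 ovarian cancer line, with a coefficient of variation below 5%.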

[2] = Metabolic stability in mouse liver microsomes assessed as parent compound remaining at 10 uM after 2 hrs by HPLC analysis in presence of NADPH; type: ADME; conditions: read-out: Stability
Procedure, shortened: (§1)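 Compound was incubated with isolated human, dog or mouse liver microsomes for 2 h. Parent concentration was followed by HPLC at 0, 0.5, 1 and 2 h, and the 2 h value is reported as remaining parent.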

Cytochrome P450 3A4 [3] = target: T1, Cytochrome P450 3A4 (Homo sapiens, UniProt P08684); assay: Inhibition of CYP3A4 (unknown origin) at 10 uM; type: ADME
T1 sequence (P08684 whole entry): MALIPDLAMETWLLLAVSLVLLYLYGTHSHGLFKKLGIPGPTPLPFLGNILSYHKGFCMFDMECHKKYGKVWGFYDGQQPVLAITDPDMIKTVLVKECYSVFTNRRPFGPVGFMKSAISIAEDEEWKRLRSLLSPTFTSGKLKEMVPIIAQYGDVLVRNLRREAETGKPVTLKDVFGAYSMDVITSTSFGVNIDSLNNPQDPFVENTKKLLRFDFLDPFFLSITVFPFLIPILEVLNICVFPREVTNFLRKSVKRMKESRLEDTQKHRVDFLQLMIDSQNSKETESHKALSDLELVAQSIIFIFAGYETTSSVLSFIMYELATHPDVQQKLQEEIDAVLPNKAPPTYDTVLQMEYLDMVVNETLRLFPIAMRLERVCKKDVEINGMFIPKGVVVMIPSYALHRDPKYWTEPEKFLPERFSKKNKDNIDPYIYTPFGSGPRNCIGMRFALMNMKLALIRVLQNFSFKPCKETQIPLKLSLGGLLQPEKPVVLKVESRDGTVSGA
Procedure, shortened: (§2)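 Inhibition of CYP3A4, CYP2C19 and CYP2D6 activity was screened with test compound at 10 μM.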

Cytochrome P450 2D6 [4] = target: T2, Cytochrome P450 2D6 (Homo sapiens, UniProt P10635); assay: Inhibition of CYP2D6 (unknown origin) at 10 uM; type: ADME; procedure, shortened: as §2
T2 sequence (P10635 whole entry): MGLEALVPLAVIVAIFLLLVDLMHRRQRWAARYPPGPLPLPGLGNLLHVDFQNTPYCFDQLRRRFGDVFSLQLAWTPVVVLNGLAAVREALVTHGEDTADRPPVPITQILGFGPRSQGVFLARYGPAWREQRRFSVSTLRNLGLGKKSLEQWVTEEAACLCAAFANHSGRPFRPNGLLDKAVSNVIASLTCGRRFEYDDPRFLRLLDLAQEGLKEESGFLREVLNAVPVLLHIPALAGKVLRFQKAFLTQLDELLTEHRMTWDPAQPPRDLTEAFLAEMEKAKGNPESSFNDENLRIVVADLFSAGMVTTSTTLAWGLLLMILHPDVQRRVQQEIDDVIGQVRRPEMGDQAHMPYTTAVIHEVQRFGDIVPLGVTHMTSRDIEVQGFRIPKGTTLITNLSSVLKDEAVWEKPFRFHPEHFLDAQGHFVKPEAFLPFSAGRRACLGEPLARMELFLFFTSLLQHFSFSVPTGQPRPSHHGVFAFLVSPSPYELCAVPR

Cytochrome P450 2D6 [5] = target: T2, Cytochrome P450 2D6; assay: Inhibition of CYP2D6 (unknown origin); type: ADME; procedure, shortened: as §2
Cytochrome P450 2C19 [6] = target: T3, Cytochrome P450 2C19 (Homo sapiens, UniProt P33261); assay: Inhibition of CYP2C19 (unknown origin) at 10 uM; type: ADME; procedure, shortened: as §2
T3 sequence (P33261 whole entry): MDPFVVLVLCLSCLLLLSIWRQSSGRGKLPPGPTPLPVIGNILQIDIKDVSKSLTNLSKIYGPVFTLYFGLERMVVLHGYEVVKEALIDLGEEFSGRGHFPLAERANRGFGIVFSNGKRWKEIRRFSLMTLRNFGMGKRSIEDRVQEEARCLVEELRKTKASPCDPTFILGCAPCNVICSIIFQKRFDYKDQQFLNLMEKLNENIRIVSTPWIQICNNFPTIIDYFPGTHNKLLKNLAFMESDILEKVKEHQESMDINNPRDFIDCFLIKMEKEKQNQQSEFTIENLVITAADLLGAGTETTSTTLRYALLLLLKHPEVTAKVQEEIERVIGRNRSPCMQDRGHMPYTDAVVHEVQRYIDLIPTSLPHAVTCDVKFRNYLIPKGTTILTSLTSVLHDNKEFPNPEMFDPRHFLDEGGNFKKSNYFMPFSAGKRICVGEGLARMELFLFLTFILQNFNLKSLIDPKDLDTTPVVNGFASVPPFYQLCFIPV

Cytochrome P450 3A4 [7] = target: T1, Cytochrome P450 3A4; assay: Inhibition of CYP3A4 (unknown origin); type: ADME
Cytochrome P450 2C19 [8] = target: T3, Cytochrome P450 2C19; assay: Inhibition of CYP2C19 (unknown origin); type: ADME; procedure, shortened: as §2
[9] = Metabolic stability in human liver microsomes assessed as parent compound remaining at 10 uM after 2 hrs by HPLC analysis in presence of NADPH; type: ADME; conditions: read-out: Stability; procedure, shortened: as §1
[10] = AUC in Swiss mouse plasma at 3 mg/kg, po after 0.16 to 8 hrs by LC-MS analysis; type: ADME, organism-based; design: time lower 0.16 hr, dose 3 mg/kg, time upper 8 hr, route oral
Procedure, shortened: (§3)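 Single oral doses of 1, 3 and 10 mpk were given to mice in a dose-ranging study, with the 3 mpk screen run in Swiss mice. Plasma tmax, Cmax, AUC and elimination t1/2 were derived from each dose group.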

[11] = Tmax in Swiss mouse plasma at 3 mg/kg, po after 0.16 to 8 hrs by LC-MS analysis; type: ADME, organism-based; procedure, shortened: as §3
[12] = Tmax in Swiss mouse plasma at 10 mg/kg, po after 0.16 to 8 hrs by LC-MS analysis; type: ADME, organism-based; procedure, shortened: as §3
[13] = AUC in Swiss mouse plasma at 1 mg/kg, po after 0.16 to 8 hrs by LC-MS analysis; type: ADME, organism-based; design: dose 1 mg/kg, time 0.16-8 hr, route oral
Mus musculus [14] = assay: Toxicity in Swiss mouse assessed as hyperthermia at 30 mg/kg, po bid for 5 days; type: organism-based; conditions: in vivo, 120 h
Procedure, shortened: (§4)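 Swiss mice were dosed orally at 30 mpk BID for 5 consecutive days. Body weight, body temperature (hyper- or hypothermia), body coat and level of physical activity were monitored throughout.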

[15] = Metabolic stability in dog liver microsomes assessed as parent compound remaining at 10 uM after 2 hrs by HPLC analysis in presence of NADPH; type: ADME, Canis lupus familiaris; conditions: read-out: Stability; procedure, shortened: as §1
Mus musculus [16] = assay: Toxicity in Swiss mouse assessed as hypothermia at 30 mg/kg, po bid for 5 days; type: organism-based; conditions: in vivo, 120 h; procedure, shortened: as §4
[17] = AUC in Swiss mouse plasma at 10 mg/kg, po after 0.16 to 8 hrs by LC-MS analysis; type: ADME, organism-based; design: dose 10 mg/kg, time 0.16-8 hr, route oral; procedure, shortened: as §3
[18] = Tmax in Swiss mouse plasma at 1 mg/kg, po after 0.16 to 8 hrs by LC-MS analysis; type: ADME, organism-based; procedure, shortened: as §3
[19] = Cmax in Swiss mouse plasma at 1 mg/kg, po after 0.16 to 8 hrs by LC-MS analysis; type: ADME, organism-based; design: dose 1 mg/kg, route oral; procedure, shortened: as §3
[20] = Cmax in Swiss mouse plasma at 10 mg/kg, po after 0.16 to 8 hrs by LC-MS analysis; type: ADME, organism-based; design: dose 10 mg/kg, route oral; procedure, shortened: as §3
Mus musculus [21] = assay: Toxicity in Swiss mouse assessed as reduced physical activity at 30 mg/kg, po bid for 5 days; type: organism-based; conditions: in vivo, 120 h; procedure, shortened: as §4
[22] = Cmax in Swiss mouse plasma at 3 mg/kg, po after 0.16 to 8 hrs by LC-MS analysis; type: ADME, organism-based; design: dose 3 mg/kg, route oral; procedure, shortened: as §3
Mus musculus [23] = assay: Toxicity in Swiss mouse assessed as body weight loss at 30 mg/kg, po bid for 5 days; type: organism-based; conditions: in vivo, 120 h; procedure, shortened: as §4
[24] = Elimination half life in Swiss mouse plasma at 1 mg/kg, po after 0.16 to 8 hrs by LC-MS analysis; type: ADME, organism-based; conditions: read-out: beta t1/2 (converted)
[25] = Elimination half life in Swiss mouse plasma at 10 mg/kg, po after 0.16 to 8 hrs by LC-MS analysis; type: ADME, organism-based; conditions: read-out: beta t1/2 (converted); procedure, shortened: as §3
Mus musculus [26] = assay: Toxicity in Swiss mouse assessed as changes in body coat at 30 mg/kg, po bid for 5 days; type: organism-based; conditions: in vivo, 120 h; procedure, shortened: as §4
[27] = Elimination half life in Swiss mouse plasma at 3 mg/kg, po after 0.16 to 8 hrs by LC-MS analysis; type: ADME, organism-based; conditions: read-out: beta t1/2 (converted); procedure, shortened: as §3

SMILES: NC(=O)CNc1nc(-c2cccc(O)c2)nc(N2CCOCC2)n1
- pIC50 [1]: 6.13

SMILES: O=C1CCN(c2nc(-c3cccc4[nH]ncc34)nc(N3CCOCC3)n2)CCN1
- pIC50 [1]: 6.70
- pEC50 (A2780): 5.58

SMILES: COC(=O)CNc1nc(-c2cccc(O)c2)nc(N2CCOCC2)n1
- pIC50 [1]: 5.93

SMILES: CN(C)C(=O)c1cc(Oc2nc(-c3cccc4[nH]ncc34)nc(N3CCOCC3)n2)cs1
- pIC50 [1]: 7.00
- pEC50 (A2780): 5.85

SMILES: Nc1cccc(-c2nc(NCC(=O)O)nc(N3CCOCC3)n2)c1
- pIC50 [1]: < 5.00

SMILES: CN(C)C(=O)N1CCC(Oc2nc(-c3cccc4[nH]ncc34)nc(N3CCOCC3)n2)CC1
- remaining at 2 h, 10 µM [2]: 24.8%
- inhibition (INH) (Cytochrome P450 3A4 [3]): Not Active
- inhibition (INH) (Cytochrome P450 2D6 [4]): Not Active
- pIC50 [1]: 7.22
- pIC50 (Cytochrome P450 2D6 [5]): < 5.00
- pEC50 (A2780): 6.14
- inhibition (INH) (Cytochrome P450 2C19 [6]): Not Active
- pIC50 (Cytochrome P450 3A4 [7]): < 4.82
- pIC50 (Cytochrome P450 2C19 [8]): < 5.00
- remaining at 2 h, 10 µM [9]: 80.7%

SMILES: NC(=O)c1cccc(Oc2nc(-c3cccc4[nH]ncc34)nc(N3CCOCC3)n2)c1
- pIC50 [1]: 6.57
- pEC50 (A2780): 5.49

SMILES: O=C1CN(c2nc(-c3cccc4[nH]ncc34)nc(N3CCOCC3)n2)CCN1
- pIC50 [1]: 6.40
- pEC50 (A2780): 5.40

SMILES: c1ccc(Nc2nc(-c3cccc4[nH]ncc34)nc(N3CCOCC3)n2)cc1
- pIC50 [1]: 6.10
- pEC50 (A2780): 5.43

SMILES: CN(C)C(=O)CNc1nc(-c2cccc(O)c2)nc(N2CCOCC2)n1
- pIC50 [1]: 6.27

SMILES: CN(C)C(=O)CNc1nc(-c2cccc3c2CCC3O)nc(N2CCOCC2)n1 (stereo unspecified)
- pIC50 [1]: < 4.70

SMILES: CN(C)C(=O)CNc1nc(-c2cncc(O)c2)nc(N2CCOCC2)n1
- pIC50 [1]: 5.80

SMILES: NC(=O)c1cccc(Nc2nc(-c3cccc4[nH]ncc34)nc(N3CCOCC3)n2)c1
- pIC50 [1]: 7.10
- pEC50 (A2780): 6.09

SMILES: CN(C)C(=O)CCNc1nc(-c2cccc3[nH]ncc23)nc(N2CCOCC2)n1
- pIC50 [1]: 6.22
- pEC50 (A2780): 5.20

SMILES: CN(C)C(=O)CNc1nc(-c2cccc3[nH]ncc23)nc(N2CCOCC2)n1
- pIC50 [1]: 5.96

SMILES: CN(C)C(=O)c1sccc1Nc1nc(-c2cccc3[nH]ncc23)nc(N2CCOCC2)n1
- pIC50 [1]: 6.70
- pEC50 (A2780): 5.72

SMILES: CNc1cccc(Nc2nc(-c3cccc4[nH]ncc34)nc(N3CCOCC3)n2)c1
- pEC50 (A2780): 6.07

SMILES: CS(=O)(=O)N1CCN(C(=O)CNc2nc(-c3cccc(O)c3)nc(N3CCOCC3)n2)CC1
- pIC50 [1]: 5.97

SMILES: CN(C)C(=O)CNc1nc(-c2cccc(C(N)=O)c2)nc(N2CCOCC2)n1
- pIC50 [1]: < 4.70

SMILES: CN(CC(=O)O)c1nc(-c2cccc(O)c2)nc(N2CCOCC2)n1
- pIC50 [1]: 5.00

SMILES: CN(C)C(=O)c1ccc(Oc2nc(-c3cccc4[nH]ncc34)nc(N3CCOCC3)n2)cc1
- remaining at 2 h, 10 µM [2]: 45.6%
- AUC [10]: 5.25 µM·h
- Tmax [11]: 1 h
- Tmax [12]: 2.33 h
- AUC [13]: 2.12 µM·h
- inhibition (INH) (Cytochrome P450 3A4 [3]): Not Active
- inhibition (INH) (Cytochrome P450 2D6 [4]): Not Active
- Activity (Mus musculus [14]): Non-toxic
- remaining at 2 h, 10 µM [15]: 83.8%
- Activity (Mus musculus [16]): Non-toxic
- pIC50 [1]: 7.22
- pIC50 (Cytochrome P450 2D6 [5]): < 5.00
- AUC [17]: 9.79 µM·h
- Tmax [18]: 1 h
- Cmax [19]: 360 nM
- Cmax [20]: 1800 nM
- pEC50 (A2780): 6.28
- inhibition (INH) (Cytochrome P450 2C19 [6]): Not Active
- Activity (Mus musculus [21]): Non-toxic
- Cmax [22]: 1240 nM
- Activity (Mus musculus [23]): Non-toxic
- half-life [24]: 6.93 h
- pIC50 (Cytochrome P450 3A4 [7]): < 4.82
- half-life [25]: 6.87 h
- Activity (Mus musculus [26]): Non-toxic
- half-life [27]: 4.86 h
- pIC50 (Cytochrome P450 2C19 [8]): < 5.00
- remaining at 2 h, 10 µM [9]: 101%

SMILES: COc1cccc(-c2nc(NCC(=O)O)nc(N3CCOCC3)n2)c1
- pIC50 [1]: < 4.70

SMILES: Nc1nc(-c2cccc(O)c2)nc(N2CCOCC2)n1
- pIC50 [1]: 6.17

SMILES: CNC(=O)CNc1nc(-c2cccc(O)c2)nc(N2CCOCC2)n1
- pIC50 [1]: 6.14

SMILES: O=C(O)CNc1nc(-c2ccccc2)nc(N2CCOCC2)n1
- pIC50 [1]: < 4.70

SMILES: CN(C)C(=O)[C@H]1CC[C@H](Oc2nc(-c3cccc4[nH]ncc34)nc(N3CCOCC3)n2)CC1
- remaining at 2 h, 10 µM [2]: 27.3%
- inhibition (INH) (Cytochrome P450 3A4 [3]): Not Active
- inhibition (INH) (Cytochrome P450 2D6 [4]): Not Active
- pIC50 [1]: 7.22
- pIC50 (Cytochrome P450 2D6 [5]): < 5.00
- pEC50 (A2780): 6.17
- inhibition (INH) (Cytochrome P450 2C19 [6]): Not Active
- pIC50 (Cytochrome P450 3A4 [7]): < 4.82
- pIC50 (Cytochrome P450 2C19 [8]): < 5.00
- remaining at 2 h, 10 µM [9]: 99%

SMILES: CN(C)C(=O)c1cccc(Nc2nc(-c3cccc4[nH]ncc34)nc(N3CCOCC3)n2)c1
- pIC50 [1]: 7.22
- pEC50 (A2780): 6.10
